Measurements: ChEMBL document CHEMBL4052637, “Discovery and Characterization of R/S-N-3-Cyanophenyl-N'-(6-tert-butoxycarbonylamino-3,4-dihydro-2,2-dimethyl-2H-1-benzopyran-4-yl)urea, a New Histone Deacetylase Class III Inhibitor Exerting Antiproliferative Activity against Cancer Cell Lines” (J Med Chem, 2017)
Activity calls are given as the source filed them. The calls are words filed in the database; no cut-off is given here.

Columns and labels:
[1] = system: Hs 683; test: Antiproliferative activity against human Hs683 cells after 72 hrs by MTT assay; format: functional, cell-based; conditions: Hs 683, 72 h
In short: (§1)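 MTT assay: cells in RPMI 1640 with 10% heat-inactivated FCS at 37 °C and 5% CO2 were seeded 24 h before treatment. They were exposed 72 h to compound at 0.01–100 μM, with DMSO as solvent.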

[2] = biological target: Histone deacetylase 1 (Homo sapiens) (UniProt Q13547); test: Inhibition of His-tagged recombinant human HDAC1 expressed in baculovirus expression system at 0.1 to 100 uM using Fluor-de-Lys-SIRT1 as substrate after 15 mins by fluorescence assay
Chain of Histone deacetylase 1 (Homo sapiens) (Q13547 whole entry): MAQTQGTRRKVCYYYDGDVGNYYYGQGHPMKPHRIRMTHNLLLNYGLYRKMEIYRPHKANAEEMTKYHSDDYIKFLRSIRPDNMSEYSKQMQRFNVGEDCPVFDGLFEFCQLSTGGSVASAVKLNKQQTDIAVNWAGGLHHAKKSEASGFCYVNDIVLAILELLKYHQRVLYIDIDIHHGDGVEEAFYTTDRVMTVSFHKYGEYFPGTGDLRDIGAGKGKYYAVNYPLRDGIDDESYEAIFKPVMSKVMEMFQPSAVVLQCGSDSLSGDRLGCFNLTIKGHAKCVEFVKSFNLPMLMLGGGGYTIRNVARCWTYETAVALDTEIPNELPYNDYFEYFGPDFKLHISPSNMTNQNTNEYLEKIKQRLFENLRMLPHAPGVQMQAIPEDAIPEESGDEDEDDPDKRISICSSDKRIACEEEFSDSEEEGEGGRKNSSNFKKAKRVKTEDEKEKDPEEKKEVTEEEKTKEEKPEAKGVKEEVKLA

[3] = Induction of senescence in human U373 cells at 5 uM after 6 days by beta-galactosidase assay relative to control; format: functional, U-373MG ATCC
In short: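 Cells were kept 6 days in medium containing 5 μM compound or DMSO vehicle, then stained for senescence-associated β-galactosidase activity. Blue-stained cells were counted and expressed as a percentage of total cells counted. Two independent experiments.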

[4] = system: U-373MG ATCC; test: Inhibition of spheroid forming capacity of human U373 cells assessed as decrease in volume of multicellular tumor spheroids at 5 to 10 uM treated for 24 hrs measured after 96 hrs by bright field microscopic method; format: functional, cell-based
In short: (§2)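 Spheroids formed from 1 × 10^3 cells in 25 μL. Cells were pretreated 24 h with compound then left untreated 96 h, or untreated spheroids were cultured 96 h with compound. Surface measured from bright-field images; volume in voxels from 3D plots after image segmentation. Mean ± SD of three independent experiments.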

[5] = system: Hs 683; test: Inhibition of spheroid forming capacity of human Hs683 cells assessed as decrease in surface area of tumor spheroids at 5 to 10 uM treated for 24 hrs measured after 96 hrs by bright field microscopic method; format: functional, cell-based; in short: as §2
[6] = system: Hs 683; test: Inhibition of spheroid forming capacity of human Hs683 cells assessed as decrease in volume of multicellular tumor spheroids at 5 to 10 uM treated for 24 hrs measured after 96 hrs by bright field microscopic method; format: functional, cell-based; in short: as §2
[7] = system: SW1573/2R160; test: Antiproliferative activity against human SW1573/2R160 cells overexpressing ABCB1 after 72 hrs by MTT assay; format: functional, cell-based; in short: as §1
[8] = system: A2780cis; test: Antiproliferative activity against human A2780cis cells after 72 hrs by MTT assay; format: functional, cell-based; in short: as §1
[9] = Cytostatic activity against human U373 cells at 10 uM after 72 hrs by quantitative videomicroscopy relative to control; format: functional, U-373MG ATCC
In short: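 Cells were grown in 25 cm2 flasks, and phase-contrast images were recorded every 4 min over 72 h, in triplicate. Global growth is cell count on the last image divided by cell count on the first, at 24, 48 and 72 h. The GGR index is treated GG divided by control GG.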

[10] = biological target: T1, NAD-dependent protein deacetylase sirtuin-1 (Homo sapiens) (UniProt Q96EB6); test: Inhibition of SIRT1 in human Hs683 cells assessed as increase of histone H4 acetylation at 1 uM after 8 hrs by Western blotting method relative to control; format: cell-based
T1 sequence (whole entry): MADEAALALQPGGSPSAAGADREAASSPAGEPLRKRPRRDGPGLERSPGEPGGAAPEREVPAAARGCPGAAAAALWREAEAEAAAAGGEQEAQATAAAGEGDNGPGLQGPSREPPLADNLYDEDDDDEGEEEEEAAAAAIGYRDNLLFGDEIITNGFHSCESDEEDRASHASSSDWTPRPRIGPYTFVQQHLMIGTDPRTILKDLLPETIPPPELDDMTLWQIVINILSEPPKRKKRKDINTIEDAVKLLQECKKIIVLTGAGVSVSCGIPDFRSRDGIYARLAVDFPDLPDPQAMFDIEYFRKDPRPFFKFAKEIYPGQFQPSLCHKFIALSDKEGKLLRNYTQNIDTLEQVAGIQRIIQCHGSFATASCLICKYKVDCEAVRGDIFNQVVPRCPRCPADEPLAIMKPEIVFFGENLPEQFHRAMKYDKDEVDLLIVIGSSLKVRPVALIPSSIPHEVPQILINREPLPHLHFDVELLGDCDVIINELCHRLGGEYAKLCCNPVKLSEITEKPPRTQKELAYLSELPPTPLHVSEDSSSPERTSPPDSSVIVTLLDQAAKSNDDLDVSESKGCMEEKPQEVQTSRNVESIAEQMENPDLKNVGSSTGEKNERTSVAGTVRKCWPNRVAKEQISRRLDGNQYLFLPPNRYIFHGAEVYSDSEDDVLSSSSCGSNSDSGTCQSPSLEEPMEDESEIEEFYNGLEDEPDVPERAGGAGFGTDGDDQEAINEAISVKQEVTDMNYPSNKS

[11] = biological target: T2, NAD-dependent protein deacetylase sirtuin-2 (Homo sapiens) (UniProt Q8IXJ6); test: Inhibition of SIRT2 in human Hs683 cells assessed as increase of alpha-tubulin acetylation at 2.5 uM after 8 hrs by Western blotting method relative to control; format: cell-based
T2 sequence (whole entry): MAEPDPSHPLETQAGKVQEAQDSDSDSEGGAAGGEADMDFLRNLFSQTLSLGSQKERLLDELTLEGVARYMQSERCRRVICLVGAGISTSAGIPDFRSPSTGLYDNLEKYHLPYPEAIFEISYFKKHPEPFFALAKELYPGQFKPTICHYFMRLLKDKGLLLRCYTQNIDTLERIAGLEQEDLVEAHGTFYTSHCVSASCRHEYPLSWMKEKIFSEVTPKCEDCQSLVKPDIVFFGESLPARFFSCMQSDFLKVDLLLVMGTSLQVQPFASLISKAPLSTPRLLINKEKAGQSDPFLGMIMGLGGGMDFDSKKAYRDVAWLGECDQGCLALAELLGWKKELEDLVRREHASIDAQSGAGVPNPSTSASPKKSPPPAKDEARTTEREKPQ

[12] = biological target: T2, NAD-dependent protein deacetylase sirtuin-2 (Homo sapiens); test: Inhibition of SIRT2 in human Hs683 cells assessed as increase of alpha-tubulin acetylation at 5 uM after 8 hrs by Western blotting method relative to control; format: cell-based
[13] = Potency index, ratio of sirtinol IC50 to test compound IC50 for human U373 cells; format: functional, U-373MG ATCC
[14] = system: U-373MG ATCC; test: Antiproliferative activity against human U373 cells transfected with SIRT1/2 siRNA at IC50 for MTT assay after 72 hrs by time-lapse videomicroscopy; format: functional, cell-based
[15] = system: Hs 683; test: Antiproliferative activity against human Hs683 cells transfected with SIRT1/2 siRNA at IC50 for MTT assay after 72 hrs by time-lapse videomicroscopy; format: functional, cell-based
[16] = system: MOLT-4; test: Growth inhibition of human MOLT4 cells after 48 hrs by SRB assay; format: functional; conditions: MOLT-4, 48 h
[17] = system: A549; test: Growth inhibition of human A549 cells after 48 hrs by SRB assay; format: functional; conditions: A549, 48 h
[18] = system: NCI-H23; test: Growth inhibition of human NCI-H23 cells after 48 hrs by SRB assay; format: functional; conditions: NCI-H23, 48 h
[19] = system: SNB-19; test: Growth inhibition of human SNB19 cells after 48 hrs by SRB assay; format: functional; conditions: SNB-19, 48 h
[20] = system: MDA-MB-435; test: Growth inhibition of human MDA-MB-435 cells after 48 hrs by SRB assay; format: functional; conditions: MDA-MB-435, 48 h
[21] = system: SN12C; test: Growth inhibition of human SN12C cells after 48 hrs by SRB assay; format: functional

CC(C)(C)OC(=O)Nc1ccc2c(c1)C(NC(=O)Nc1cccc(C#N)c1)CC(C)(C)O2 (stereo unspecified)
IC50 [1]: 4000 to 5800 nM | inhibition [2]: inactive | Activity [3]: 18.2% | inhibition [4]: Active | inhibition [5]: Active | inhibition [6]: Active | Activity [7]: Active | Activity [8]: Active | Activity [9]: 70% | fold change (FC) [10]: 1.3 | fold change (FC) [11]: 1.2 | fold change (FC) [12]: 1.5 | Ratio IC50 [13]: 6 | Activity [14]: Active | Activity [15]: Active | GI50 [16]: 2090 nM | GI50 [17]: 2750 nM | GI50 [18]: 1120 nM | GI50 [19]: 3720 nM | GI50 [20]: 1480 nM | GI50 [21]: 5500 nM
